Columns and labels:
Hepatitis B virus [1] = assay: Antiviral activity against Hepatitis B virus infected in human HepG2.2.15 cells assessed as inhibition of HBsAg secretion at 20 uM supplemented with fresh medium containing compound every 3 days for 6 days and measured on day 9 by ELISA relative to control; assay type: functional
Method in brief: (§1)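 HepG2.2.15 cells were exposed to compound for up to 9 days. The initial screen used 20 µM for 9 days, with lamivudine (20 µM) as positive control. Follow-up used 10, 20 or 40 µM sampled at days 3, 6 and 9. HBsAg and HBeAg were quantified in culture supernatant by ELISA and compared with a no-drug control. Results are mean ± SD of three experiments.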

[2] = Cytotoxicity against human HepG2 cells supplemented with fresh medium containing compound every 3 days for 9 days measured post-last dose by MTT assay; assay type: cell-based
Method in brief: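 HepG2 cells were exposed to compound for 3 or 9 days and viability was read by MTT assay. CC50 is the concentration causing 50% cytotoxicity. Results are mean ± SD of three experiments.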

Hepatitis B virus [3] = assay: Antiviral activity against Hepatitis B virus infected in human HepG2.2.15 cells assessed as inhibition of HBeAg secretion at 20 uM supplemented with fresh medium containing compound every 3 days for 6 days and measured on day 9 by ELISA relative to control; assay type: functional; method in brief: as §1
Hepatitis B virus [4] = assay: Antiviral activity against Hepatitis B virus infected in human HepG2.2.15 cells assessed as inhibition of extracellular HBV DNA replication at 20 uM supplemented with fresh medium containing compound every 3 days for 9 days measured post-last dose by FQ-PCR analysis relative to control; assay type: functional
Method in brief: (§2)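 HepG2.2.15 cultures were treated at 10, 20 or 40 µM for 3, 6 and 9 days. Both intracellular and extracellular HBV DNA levels were then determined and compared with untreated cells.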

Hepatitis B virus [5] = assay: Antiviral activity against lamivudine-resistant Hepatitis B virus harboring L180M/M204V mutant infected in human HepG2.2.15 cells assessed as inhibition of extracellular HBV DNA replication at 20 uM measured on day 3 by FQ-PCR analysis relative to control; assay type: functional; settings: HepG2.2.15, 72 h
Method in brief: (§3)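 Lamivudine-resistant cell line transfected with the L180M/M204V mutant, exposed to 10, 20 or 40 µM for 3, 6 or 9 days. Intracellular and extracellular HBV DNA levels measured.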

Hepatitis B virus [6] = assay: Antiviral activity against lamivudine-resistant Hepatitis B virus harboring L180M/M204V mutant infected in human HepG2.2.15 cells assessed as inhibition of extracellular HBV DNA replication at 20 uM supplemented with fresh medium containing compound every 3 days for 9 days measured post-last dose by FQ-PCR analysis relative to control; assay type: functional; method in brief: as §3
Hepatitis B virus [7] = assay: Antiviral activity against Hepatitis B virus infected in human HepG2.2.15 cells assessed as inhibition of intracellular HBV DNA replication at 20 uM supplemented with fresh medium containing compound every 3 days for 6 days measured post-last dose by FQ-PCR analysis relative to control; assay type: functional; method in brief: as §2
Hepatitis B virus [8] = assay: Antiviral activity against Hepatitis B virus infected in human HepG2.2.15 cells assessed as inhibition of extracellular HBV DNA replication at 20 uM supplemented with fresh medium containing compound every 3 days for 6 days measured post-last dose by FQ-PCR analysis relative to control; assay type: functional; method in brief: as §2
Hepatitis B virus [9] = assay: Antiviral activity against Hepatitis B virus infected in human HepG2.2.15 cells assessed as inhibition of intracellular HBV DNA replication at 20 uM measured on day 3 by FQ-PCR analysis relative to control; assay type: functional; settings: HepG2.2.15, 72 h; method in brief: as §2
Hepatitis B virus [10] = assay: Antiviral activity against lamivudine-resistant Hepatitis B virus harboring L180M/M204V mutant infected in human HepG2.2.15 cells assessed as inhibition of intracellular HBV DNA replication at 20 uM supplemented with fresh medium containing compound every 3 days for 9 days measured post-last dose by FQ-PCR analysis relative to control; assay type: functional; method in brief: as §3
Hepatitis B virus [11] = assay: Antiviral activity against lamivudine-resistant Hepatitis B virus harboring L180M/M204V mutant infected in human HepG2.2.15 cells assessed as inhibition of intracellular HBV DNA replication at 20 uM measured on day 3 by FQ-PCR analysis relative to control; assay type: functional; settings: HepG2.2.15, 72 h; method in brief: as §3
Hepatitis B virus [12] = assay: Antiviral activity against lamivudine-resistant Hepatitis B virus harboring L180M/M204V mutant infected in human HepG2.2.15 cells assessed as inhibition of extracellular HBV DNA replication at 20 uM supplemented with fresh medium containing compound every 3 days for 6 days measured post-last dose by FQ-PCR analysis relative to control; assay type: functional; method in brief: as §3
Hepatitis B virus [13] = assay: Antiviral activity against Hepatitis B virus infected in human HepG2.2.15 cells assessed as inhibition of intracellular HBV DNA replication at 20 uM supplemented with fresh medium containing compound every 3 days for 9 days measured post-last dose by FQ-PCR analysis relative to control; assay type: functional; method in brief: as §2
Hepatitis B virus [14] = assay: Antiviral activity against lamivudine-resistant Hepatitis B virus harboring L180M/M204V mutant infected in human HepG2.2.15 cells assessed as inhibition of intracellular HBV DNA replication at 20 uM supplemented with fresh medium containing compound every 3 days for 6 days measured post-last dose by FQ-PCR analysis relative to control; assay type: functional; method in brief: as §3
Hepatitis B virus [15] = assay: Antiviral activity against Hepatitis B virus infected in human HepG2.2.15 cells assessed as inhibition of extracellular HBV DNA replication at 20 uM measured on day 3 by FQ-PCR analysis relative to control; assay type: functional; settings: HepG2.2.15, 72 h; method in brief: as §2

| Structure (SMILES) | inhibition (INH) (Hepatitis B virus [1]) [%] | CC50 at 216 h [2] [µM] | inhibition (INH) (Hepatitis B virus [3]) [%] | also measured |
| --- | --- | --- | --- | --- |
| CCCCNc1ncnc2c1nnn2[C@@H]1O[C@H](CO)[C@@H](O)[C@@]1(C)F | 17 | > 600 | 11.6 | – |
| C[C@@]1(F)[C@H](O)[C@@H](CO)O[C@H]1n1nnc2c(NCc3ccccc3)ncnc21 | 8.5 | > 600 | 11.9 | – |
| C[C@@]1(F)[C@H](O)[C@@H](CO)O[C@H]1n1nnc2c(NC3CC3)ncnc21 | 11.4 | > 600 | 16.7 | – |
| C[C@@]1(F)[C@H](O)[C@@H](CO)O[C@H]1n1nnc2c(Nc3ccccc3)ncnc21 | 14.8 | 501 | 17.7 | – |
| C[C@@]1(F)[C@H](O)[C@@H](CO)O[C@H]1n1nnc2c(N)ncnc21 | 9.9 | > 600 | 10 | – |
| CNc1ncnc2c1nnn2[C@@H]1O[C@H](CO)[C@@H](O)[C@@]1(C)F | 20.1 | > 600 | 24.4 | – |
| C[C@@]1(F)[C@H](O)[C@@H](CO)O[C@H]1n1nnc2c(=O)[nH]cnc21 | 8.5 | > 600 | 7.4 | – |
| Nc1ccn([C@@H]2CS[C@H](CO)O2)c(=O)n1 [LAMIVUDINE] | 42.4 | – | 39.6 | inhibition (INH) (Hepatitis B virus [4]): 78.6%; inhibition at 20 µM (Hepatitis B virus [5]): 4.1%; inhibition (INH) (Hepatitis B virus [6]): 19.3%; inhibition (INH) (Hepatitis B virus [7]): 69.7%; inhibition (INH) (Hepatitis B virus [8]): 54.1%; inhibition at 20 µM (Hepatitis B virus [9]): 47.4%; inhibition (INH) (Hepatitis B virus [10]): 11.2%; inhibition at 20 µM (Hepatitis B virus [11]): 6.3%; inhibition (INH) (Hepatitis B virus [12]): 8.4%; inhibition (INH) (Hepatitis B virus [13]): 77.9%; inhibition (INH) (Hepatitis B virus [14]): 7.9%; inhibition at 20 µM (Hepatitis B virus [15]): 32.7% |

— ChEMBL document CHEMBL4340532, “Design, synthesis, and biological evaluation of novel 2'-deoxy-2'-fluoro-2'-C-methyl 8-azanebularine derivatives as potent anti-HBV agents” (Bioorg Med Chem Lett, 2019)
